The source of these data is ChEMBL document CHEMBL1126885, “Alkylpurines as immunopotentiating agents. Synthesis and antiviral activity of certain alkylguanines” (1993).

For assay [1], the system named is Semliki Forest virus. Put plainly: In vivo antiviral protection against lethal Forest virus (SFV) infection at dosage of 200 mg/kg tested in 12 mice. In kind it is functional. The method, boiled down:
(§1)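 Female Swiss Webster mice, about 20 g, in groups of 12. Compound or placebo was dissolved in 2% aqueous sodium bicarbonate and given intraperitoneally 24 and 18 h before a lethal SFV challenge (10 LD50, pretitrated in mice). Treatment lasted 1 day. Survival was followed for 21 days, and survivor numbers were compared with placebo by two-tailed Fisher exact test.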

In assay [2] the test system is Semliki Forest virus. Put plainly: In vivo antiviral protection against lethal Forest virus (SFV) infection at dosage of 100 mg/kg tested in 12 mice. In kind it is functional. The method, boiled down:
as §1

Consider `CCCCn1cnc2c(O)nc(N)nc21`, for which the Activity with Semliki Forest virus [1] turned out to be 10.
In the case of `CCn1cnc2c(O)nc(N)nc21`, the Activity in the assay with Semliki Forest virus [1] amounted to 1.
In the assay on Semliki Forest virus [2], `Nc1nc(O)c2ncn(CCCCCCO)c2n1` yielded an Activity of 2.
`CCCCCCCn1c(Br)nc2c(O)nc(N)nc21` came in with an Activity with Semliki Forest virus [1] of 1.
The compound `CCCCCCCCn1c(Br)nc2c(O)nc(N)nc21` displayed an Activity in the assay on Semliki Forest virus [1] of 3.
Turning to `C=CCn1c(=S)n(CCCCCC)c2nc(N)nc(O)c21`, the Activity in the assay with Semliki Forest virus [2] worked out at 8.
Regarding `Nc1nc(O)c2nc(Br)n(CCCCCCO)c2n1`, the Activity with Semliki Forest virus [2] turned out to be 2.
In turn, `CCCCCCn1c(Cl)nc2c(O)nc(N)nc21` had an Activity in the assay on Semliki Forest virus [2] of 7.
Regarding `CCCCCn1c(S)nc2c(O)nc(N)nc21`, in the assay with Semliki Forest virus [1], the Activity is reported as 8.
On the same count and under the same terms, then `CCCCCCCCn1cnc2c(O)nc(N)nc21`, with 1.
On to `CCCCCCn1c(O)nc2c(O)nc(N)nc21`, for which the Activity in the assay with Semliki Forest virus [2] is listed as 1.
For the compound `CCCCCCn1c(=O)n(C)c2c(O)nc(N)nc21`, the Activity in the assay on Semliki Forest virus [1] is listed as 11.
`CCCCCCn1c(CC)nc2c(O)nc(N)nc21` registered an Activity in the assay on Semliki Forest virus [2] of 3.
For the compound `CCCCn1c(Br)nc2c(O)nc(N)nc21`, in the assay with Semliki Forest virus [1], the Activity is recorded as 6.
Turning to `CCCCCCn1c(S)nc2c(O)nc(N)nc21`, the Activity in the assay with Semliki Forest virus [1] was found to be 1.
As to `CCCn1cnc2c(O)nc(N)nc21`, the Activity with Semliki Forest virus [1] amounted to 2.
In the assay with Semliki Forest virus [1], `CCCCCCn1c(Br)nc2c(O)nc(N)nc21` displayed an Activity of 4.
On to `CCCCCCn1c(C)nc2c(O)nc(N)nc21`, for which the Activity with Semliki Forest virus [2] is given as 0.
`CCCCCCn1c(S)nc2c(S)nc(N)nc21` showed an Activity in the assay on Semliki Forest virus [2] of 0.
As to `CCCCCn1cnc2c(O)nc(N)nc21`, in the assay on Semliki Forest virus [1], the Activity is listed as 8.
`CCCCCn1c(Br)nc2c(O)nc(N)nc21` displayed an Activity in the assay on Semliki Forest virus [1] of 8.
In the assay on Semliki Forest virus [1], `Nc1nc(O)c2ncn(C3CCCCC3)c2n1` yielded an Activity of 0.
Turning to `C=CCSc1nc2c(O)nc(N)nc2n1CCCCCC`, the Activity with Semliki Forest virus [2] came out at 6.
In turn, `N#CCCCCCn1cnc2c(O)nc(N)nc21` returned an Activity with Semliki Forest virus [2] of 5.
`CCCCCCn1cnc2c(O)nc(N)nc21` returned an Activity with Semliki Forest virus [1] of 12.
Take `Nc1nc(O)c2ncn(C3CCCC3)c2n1`: the Activity in the assay with Semliki Forest virus [1] is on record as 0.
In the case of `C[C@]1(CO)OC(n2c(=O)sc3c(O)nc(N)nc32)[C@H](O)[C@@H]1O` (some centres not stated), in the assay with Semliki Forest virus [2], the Activity was found to be 11.
